{"source": "ChEMBL document CHEMBL1154414", "about": "“In vitro and in vivo activities of T-705 against arenavirus and bunyavirus infections” (Antimicrob Agents Chemother, 2007)", "key": {"[1]": {"tested_on": "Punta Toro virus", "experiment": "Antiviral activity against Punta Toro virus Adames infected Syrian golden hamster assessed as mean day of death at 15 mg/kg, po twice daily for 6 days administered 4 hrs before viral challenge", "type": "functional"}, "[2]": {"tested_on": "Punta Toro virus", "experiment": "Antiviral activity against Punta Toro virus Adames infected Syrian golden hamster assessed as animals with detectable virus level in liver at 60 mg/kg, po twice daily administered 4 hrs before viral challenge measured on day 4 of viral infection", "type": "functional"}, "[3]": {"tested_on": "Punta Toro virus", "experiment": "Antiviral activity against Punta Toro virus Adames infected Syrian golden hamster assessed as mean viral titer per 0.1 mL of serum at 60 mg/kg, po twice daily administered 4 hrs before viral challenge measured on day 4 of viral infection", "type": "functional"}, "[4]": {"tested_on": "Punta Toro virus", "experiment": "Antiviral activity against 500 PFU Punta Toro virus Adames infected C57BL/6 mouse assessed as animals with detectable virus level in serum at 30 mg/kg, po twice daily administered 4 hrs before viral challenge measured on day 3 of viral infection", "type": "functional", "how_it_was_run": "(§1)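 T-705 was suspended in 0.4% carboxymethylcellulose and given by oral gavage twice daily. Mice were infected subcutaneously with PTV. Five mice per group (10 placebo) were sacrificed on day 3 or 4. Liver homogenate or serum was serially diluted onto triplicate LLC-MK2 monolayers, and CPE was read at 6–8 days. The detection limit was 2.8 log10 CCID50 per 0.1 g liver or 0.1 ml serum.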"}, "[5]": {"tested_on": "Punta Toro virus", "experiment": "Antiviral activity against 500 PFU Punta Toro virus Adames infected C57BL/6 mouse assessed as mean serum ALT levels at 30 mg/kg, po twice daily administered 4 hrs before viral challenge measured on day 3 of viral infection", "type": "functional", "how_it_was_run": "(§2)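 C57BL/6 mice received subcutaneous PTV, then oral gavage twice daily for 5–7 days. T-705 was given in 0.4% CMC and ribavirin in saline. Five mice per group (10 placebo) were killed on day 3 or 4, and serum was collected. ALT activity was measured by kinetic assay. Three sham-infected mice set baselines.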"}, "[6]": {"tested_on": "Punta Toro virus", "experiment": "Antiviral activity against 500 PFU Punta Toro virus Adames infected C57BL/6 mouse assessed as mean serum ALT levels at 5 mg/kg, po twice daily administered 4 hrs before viral challenge measured on day 3 of viral infection", "type": "functional", "how_it_was_run": "as §2"}, "[7]": {"tested_on": "Punta Toro virus", "experiment": "Antiviral activity against 500 PFU Punta Toro virus Adames infected C57BL/6 mouse assessed as protection against viral infection at 10 mg/kg, po twice daily for 5 to 7 days twice daily administered 4 hrs before viral challenge", "type": "functional", "how_it_was_run": "(§3)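 PTV was inoculated subcutaneously into mice in groups of 15 (25–30 placebo). Dosing was by oral gavage twice daily for 5–7 days, with T-705 suspended in 0.4% CMC and ribavirin in saline. Remaining animals were observed 21–28 days for survival and day of death. Test doses had first been checked for tolerance in uninfected animals.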"}, "[8]": {"tested_on": "Punta Toro virus", "experiment": "Antiviral activity against 50 PFU Punta Toro virus Adames infected C57BL/6 mouse assessed as survival at 10 mg/kg, po twice daily for 5 days administered 24 hrs post viral challenge", "type": "functional, organism-based", "parameters": "dose 10 mg/kg", "how_it_was_run": "(§4)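 Groups of 15 mice (25–30 placebo) were inoculated subcutaneously with PTV. Drug in 0.4% carboxymethylcellulose was given by oral gavage twice daily.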"}, "[9]": {"tested_on": "Punta Toro virus", "experiment": "Antiviral activity against Punta Toro virus Adames infected Syrian golden hamster assessed as survival at 60 mg/kg, po twice daily for 6 days administered 4 hrs before viral challenge", "type": "functional"}, "[10]": {"tested_on": "Punta Toro virus", "experiment": "Antiviral activity against 500 PFU Punta Toro virus Adames infected C57BL/6 mouse assessed as survival at 100 mg/kg, po twice daily for 5 days administered 4 hrs before viral challenge", "type": "functional, organism-based", "parameters": "dose 100 mg/kg", "how_it_was_run": "as §3"}, "[11]": {"tested_on": "Punta Toro virus", "experiment": "Antiviral activity against 500 PFU Punta Toro virus Adames infected C57BL/6 mouse assessed as mean day of death at 50 mg/kg, po twice daily for 5 days administered 4 hrs before viral challenge", "type": "functional", "how_it_was_run": "as §4"}, "[12]": {"tested_on": "Punta Toro virus", "experiment": "Antiviral activity against 500 PFU Punta Toro virus Adames infected C57BL/6 mouse assessed as mean day of death at 25 mg/kg, po twice daily for 5 days administered 4 hrs before viral challenge", "type": "functional", "how_it_was_run": "as §4"}, "[13]": {"tested_on": "Punta Toro virus", "experiment": "Antiviral activity against 500 PFU Punta Toro virus Adames infected C57BL/6 mouse assessed as animals with detectable virus level in liver at 100 mg/kg, po twice daily administered 4 hrs before viral challenge measured on day 4 of viral infection", "type": "functional", "how_it_was_run": "as §1"}, "[14]": {"tested_on": "Punta Toro virus", "experiment": "Antiviral activity against 500 PFU Punta Toro virus Adames infected C57BL/6 mouse assessed as mean viral titer per 0.1 mL of serum at 200 mg/kg, po twice daily administered 4 hrs before viral challenge measured on day 4 of viral infection", "type": "functional", "how_it_was_run": "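Mice were infected subcutaneously with PTV and dosed by oral gavage twice daily; 5 per group (10 placebo) were killed on day 3 or 4. Liver homogenate or serum was serially diluted onto triplicate LLC-MK2 monolayers, and CPE was read 6–8 days later. 50% endpoints gave log10 CCID50 per 0.1 g liver or 0.1 ml serum. Detection range was 2.8–9.5; undetectable samples were assigned <2.8.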"}, "[15]": {"tested_on": "Respiratory syncytial virus", "experiment": "Antiviral activity against Respiratory syncytial virus", "type": "functional, organism-based", "conditions": "human respiratory syncytial virus"}, "[16]": {"tested_on": "Punta Toro virus", "experiment": "Antiviral activity against Punta Toro virus Adames infected Syrian golden hamster assessed as animals with detectable virus level in serum at 15 mg/kg, po twice daily administered 4 hrs before viral challenge measured on day 4 of viral infection", "type": "functional"}, "[17]": {"tested_on": "Punta Toro virus", "experiment": "Antiviral activity against Punta Toro virus Adames infected Syrian golden hamster assessed as mean serum ALT levels at 60 mg/kg, po twice daily administered 4 hrs before viral challenge measured on day 4 of viral infection", "type": "functional"}, "[18]": {"tested_on": "Junin virus", "experiment": "Antiviral activity against Junin virus Candid-1 assessed as reduction of 1 log10 unit viral titer yields after 7 to 8 days", "type": "functional", "conditions": "Mammarenavirus juninense"}, "[19]": {"tested_on": "Pichinde virus", "experiment": "Antiviral activity against Pichinde virus An 4763 assessed as reduction of 1 log10 unit viral titer yields after 7 to 8 days", "type": "functional"}, "[20]": {"tested_on": "Pichinde virus", "experiment": "Antiviral activity against Pichinde virus An 4763 infected Syrian golden hamster assessed as mean viral titer per 0.1 mL of serum at 30 mg/kg, po twice daily for 7 days administered 4 hrs before viral-challenge measured on day 7 of viral infection", "type": "functional"}, "[21]": {"tested_on": "Pichinde virus", "experiment": "Antiviral activity against Pichinde virus An 4763 infected Syrian golden hamster assessed as mean viral titer per 0.1 mL of serum at 15 mg/kg, po twice daily for 7 days administered 4 hrs before viral-challenge measured on day 7 of viral infection", "type": "functional"}, "[22]": {"tested_on": "Pichinde virus", "experiment": "Antiviral activity against Pichinde virus An 4763 infected Syrian golden hamster assessed as animals with detectable virus level in serum at 60 mg/kg, po twice daily for 7 days administered 4 hrs before viral-challenge measured on day 7 of viral infection", "type": "functional"}, "[23]": {"tested_on": "Pichinde virus", "experiment": "Antiviral activity against Pichinde virus An 4763 infected Syrian golden hamster assessed as animals with detectable virus level in serum at 30 mg/kg, po twice daily for 7 days administered 4 hrs before viral-challenge measured on day 7 of viral infection", "type": "functional"}, "[24]": {"tested_on": "Punta Toro virus", "experiment": "Antiviral activity against 500 PFU Punta Toro virus Adames infected C57BL/6 mouse assessed as mean serum ALT levels at 25 mg/kg, po twice daily administered 4 hrs before viral challenge measured on day 4 of viral infection", "type": "functional", "how_it_was_run": "as §2"}, "[25]": {"tested_on": "Punta Toro virus", "experiment": "Antiviral activity against 5000 PFU Punta Toro virus Adames infected C57BL/6 mouse assessed as survival at 30 mg/kg, po twice daily for 5 days 24 hrs post viral challenge", "type": "functional", "how_it_was_run": "as §3"}, "[26]": {"experiment": "Cytotoxicity against african green monkey Vero cells after 7 to 8 days by neutral-red dye uptake assay", "type": "cell-based", "conditions": "chlorocebus sabaeus", "how_it_was_run": "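Subconfluent (50-70%) Vero cells received half-log drug dilutions without virus and were held at 37°C, 5% CO2 for 7-8 days. Cells were stained with 0.034% neutral red for 2 h, and the dye was extracted 30 min in ethanol with Sorenson's citrate buffer. Absorbance was read at 540 nm as % of untreated controls. CC50 was derived by regression.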"}}, "note": "Active and inactive are the calls of the source. The rule behind the calls is not given here.", "data": [{"smiles": "NC(=O)c1nc(F)cnc1O", "note": "[FAVIPIRAVIR]", "values": [{"measurement": "Activity", "setting": "[1]", "result": 5.4, "unit": "days"}, {"measurement": "Activity", "setting": "[2]", "result": 20, "unit": "%"}, {"measurement": "log10CCID50", "setting": "[3]", "result": "<3.8"}, {"measurement": "Activity", "setting": "[4]", "result": 80, "unit": "%"}, {"measurement": "Activity", "setting": "[5]", "result": 9, "unit": "IU/L"}, {"measurement": "Activity", "setting": "[6]", "result": 2461, "unit": "IU/L"}, {"measurement": "Activity", "setting": "[7]", "result": 90, "unit": "%"}, {"measurement": "Activity", "setting": "[8]", "result": "inactive"}, {"measurement": "survival at 60 mg/kg", "setting": "[9]", "result": 90, "unit": "%"}, {"measurement": "Activity", "setting": "[10]", "result": "Active"}, {"measurement": "Activity", "setting": "[11]", "result": ">21", "unit": "days"}, {"measurement": "Activity", "setting": "[12]", "result": ">21", "unit": "days"}, {"measurement": "Activity", "setting": "[13]", "result": 0, "unit": "%"}, {"measurement": "log10CCID50", "setting": "[14]", "result": "<2.8"}, {"measurement": "EC50", "setting": "[15]", "result": 261, "unit": "µM"}, {"measurement": "Activity", "setting": "[16]", "result": 100, "unit": "%"}, {"measurement": "Activity", "setting": "[17]", "result": 17, "unit": "IU/L"}, {"measurement": "EC90", "setting": "[18]", "result": 7, "unit": "µM"}, {"measurement": "EC90", "setting": "[19]", "result": 19, "unit": "µM"}, {"measurement": "log10CCID50", "setting": "[20]", "result": "<5.2"}, {"measurement": "log10CCID50", "setting": "[21]", "result": "<5.3"}, {"measurement": "Activity", "setting": "[22]", "result": 0, "unit": "%"}, {"measurement": "Activity", "setting": "[23]", "result": 80, "unit": "%"}, {"measurement": "Activity", "setting": "[24]", "result": 69, "unit": "IU/L"}, {"measurement": "Activity", "setting": "[25]", "result": 90, "unit": "%"}]}, {"smiles": "NC(=O)c1ncn([C@@H]2O[C@H](CO)[C@@H](O)[C@H]2O)n1", "note": "[RIBAVIRIN]", "values": [{"measurement": "CC50", "setting": "[26]", "result": 156, "unit": "µM"}]}]}
